From ChEMBL document CHEMBL4622985, “Design, Synthesis, and Pharmacological Characterization of Heterobivalent Ligands for the Putative 5-HT2A/mGlu2 Receptor Complex” (J Med Chem, 2020)

Experiments:
[1] = target: T1, 5-hydroxytryptamine receptor 2A/Metabotropic glutamate receptor 2 (Homo sapiens, UniProt P28223+Q14416); experiment: Displacement of [3H]-ketanserin from human 5HT2A/mGlu2 receptor expressed in HEK293 cell membranes incubated for 2 hrs by scintillation counting method
Method in brief: (§1)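 Membranes from stable HEK293 lines were homogenized and centrifuged twice at 50.000g, 4 °C, then resuspended in 50 mM Tris-HCl, 10 mM MgCl2, 0.1 mM EDTA, pH 7.4. Competition used fixed [3H]ketanserin ~1.5 nM (1.3−1.8 nM) against varied test compound, with bound/free kept <10%. Incubation ran 2 h at rt with shaking, followed by GF/C filtration. Ki was obtained by Cheng−Prusoff using saturation KD. Three independent experiments, each in duplicate.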

[2] = target: T2, 5-hydroxytryptamine receptor 2A (Homo sapiens, UniProt P28223); experiment: Displacement of [3H]-ketanserin from human HT2A receptor expressed in HEK293 cell membranes incubated for 2 hrs by scintillation counting method; method in brief: as §1
T2 sequence (P28223 whole entry): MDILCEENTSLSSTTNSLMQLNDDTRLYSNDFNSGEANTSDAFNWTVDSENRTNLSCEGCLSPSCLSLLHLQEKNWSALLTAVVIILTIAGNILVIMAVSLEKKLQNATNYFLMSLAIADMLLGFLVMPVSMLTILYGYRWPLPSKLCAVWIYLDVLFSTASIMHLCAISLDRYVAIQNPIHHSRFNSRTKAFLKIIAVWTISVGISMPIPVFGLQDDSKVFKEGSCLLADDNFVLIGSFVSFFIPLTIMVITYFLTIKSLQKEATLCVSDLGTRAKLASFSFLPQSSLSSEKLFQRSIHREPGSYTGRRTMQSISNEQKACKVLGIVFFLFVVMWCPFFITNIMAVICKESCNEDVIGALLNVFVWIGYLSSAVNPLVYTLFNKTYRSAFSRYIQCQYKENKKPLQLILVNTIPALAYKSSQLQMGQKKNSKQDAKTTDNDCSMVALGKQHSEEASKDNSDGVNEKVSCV

[3] = target: T1, 5-hydroxytryptamine receptor 2A/Metabotropic glutamate receptor 2; experiment: Displacement of [3H]-ketanserin from human 5HT2A/mGlu2 receptor expressed in HEK293 cell co-expressing Gqo5 membranes incubated for 2 hrs by scintillation counting method; type: cell-based; method in brief: as §1
[4] = target: T1, 5-hydroxytryptamine receptor 2A/Metabotropic glutamate receptor 2; experiment: Antagonist activity at human 5HT2A/mGlu2 receptor expressed in HEK293 cells co-expressing Gqo5 assessed as inhibition of 5HT-induced intracellular Ca2+ mobilization incubated for 1 hr by Fluo-4 dye based fluorescence assay 5HT2A_HUMAN/GRM2_HUMAN P28223/Q14416; type: functional, cell-based
[5] = target: T3, Metabotropic glutamate receptor 2 (Homo sapiens, UniProt Q14416); experiment: Agonist activity at human mGlu2 receptor expressed in HEK293 cells co-expressing Gqo5 assessed as increase in intracellular Ca2+ mobilization incubated for 1 hr by Fluo-4 dye based fluorescence assay; type: functional, cell-based
T3 sequence (Q14416 whole entry): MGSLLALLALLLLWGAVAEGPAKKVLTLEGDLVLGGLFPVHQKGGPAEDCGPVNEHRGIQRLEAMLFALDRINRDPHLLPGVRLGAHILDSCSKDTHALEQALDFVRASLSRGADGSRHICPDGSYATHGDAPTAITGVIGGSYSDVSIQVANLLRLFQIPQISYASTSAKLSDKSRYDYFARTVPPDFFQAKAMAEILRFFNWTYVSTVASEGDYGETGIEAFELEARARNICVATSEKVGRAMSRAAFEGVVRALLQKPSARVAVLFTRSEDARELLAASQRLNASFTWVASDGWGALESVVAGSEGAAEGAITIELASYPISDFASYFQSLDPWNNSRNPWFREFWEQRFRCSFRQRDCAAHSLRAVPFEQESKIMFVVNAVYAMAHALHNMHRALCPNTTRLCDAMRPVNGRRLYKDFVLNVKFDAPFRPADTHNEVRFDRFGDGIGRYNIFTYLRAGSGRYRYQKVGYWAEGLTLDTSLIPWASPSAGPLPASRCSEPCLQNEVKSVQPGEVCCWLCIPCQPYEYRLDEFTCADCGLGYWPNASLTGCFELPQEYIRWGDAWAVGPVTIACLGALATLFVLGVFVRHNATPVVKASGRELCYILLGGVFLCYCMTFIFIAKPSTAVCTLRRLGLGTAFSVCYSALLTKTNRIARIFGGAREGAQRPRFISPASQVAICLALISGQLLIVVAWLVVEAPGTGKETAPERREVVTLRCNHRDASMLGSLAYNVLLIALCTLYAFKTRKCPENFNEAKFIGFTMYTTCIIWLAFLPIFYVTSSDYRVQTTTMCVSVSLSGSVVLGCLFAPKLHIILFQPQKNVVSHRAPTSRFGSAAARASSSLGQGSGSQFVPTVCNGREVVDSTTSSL

[6] = target: T2, 5-hydroxytryptamine receptor 2A; experiment: Antagonist activity at human 5HT2A receptor expressed in HEK293 cells assessed as inhibition of 5HT-induced intracellular Ca2+ mobilization incubated for 1 hr by Fluo-4 dye based fluorescence assay; type: functional, cell-based
[7] = target: T1, 5-hydroxytryptamine receptor 2A/Metabotropic glutamate receptor 2; experiment: Antagonist activity at human 5HT2A/mGlu2 receptor expressed in HEK293 cells co-expressing Gqo5 assessed as inhibition of glutamate-induced intracellular Ca2+ mobilization incubated for 1 hr by Fluo-4 dye based fluorescence assay 5HT2A_HUMAN/GRM2_HUMAN P28223/Q14416; type: functional, cell-based
[8] = target: T1, 5-hydroxytryptamine receptor 2A/Metabotropic glutamate receptor 2; experiment: Antagonist activity at human 5HT2A/mGlu2 receptor expressed in HEK293 cells assessed as inhibition of 5HT-induced intracellular Ca2+ mobilization incubated for 1 hr by Fluo-4 dye based fluorescence assay 5HT2A_HUMAN/GRM2_HUMAN P28223/Q14416; type: functional, cell-based
[9] = target: T1, 5-hydroxytryptamine receptor 2A/Metabotropic glutamate receptor 2; experiment: Agonist activity at human 5HT2A/mGlu2 receptor expressed in HEK293 cells co-expressing Gqo5 assessed as increase in intracellular Ca2+ mobilization incubated for 1 hr by Fluo-4 dye based fluorescence assay; type: functional, cell-based
[10] = target: T3, Metabotropic glutamate receptor 2; experiment: Positive modulator activity at human mGlu2 receptor expressed in HEK293 cells co-expressing Gqo5 assessed as increase in intracellular Ca2+ mobilization incubated for 1 hr in presence of EC20 glutamate by Fluo-4 dye based fluorescence assay; type: functional, cell-based
[11] = target: T1, 5-hydroxytryptamine receptor 2A/Metabotropic glutamate receptor 2; experiment: Positive modulator activity at human 5HT2A/mGlu2 receptor expressed in HEK293 cells co-expressing Gqo5 assessed as increase in intracellular Ca2+ mobilization incubated for 1 hr by Fluo-4 dye based fluorescence assay 5HT2A_HUMAN/GRM2_HUMAN P28223/Q14416; type: functional, cell-based

T1 sequence (P28223 whole entry): as the sequence (P28223 whole entry) above
T1 sequence (Q14416 whole entry): as the sequence (Q14416 whole entry) above

| SMILES | Ki ([1]; read-out: Ki) | Ki ([1]; read-out: pKi (converted)) | Ki ([2]; read-out: Ki) | Ki ([3]; read-out: Ki) | IC50 [4] | EC50 ([5]; read-out: EC50) | IC50 ([6]; read-out: IC50) | IC50 [7] | IC50 ([8]; read-out: IC50) | IC50 ([8]; read-out: pIC50 (converted)) | EC50 ([9]; read-out: EC50) | EC50 ([10]; read-out: EC50) | EC50 ([5]; read-out: pEC50 (converted)) | EC50 ([9]; read-out: pEC50 (converted)) | EC50 ([10]; read-out: pEC50 (converted)) | Ki ([2]; read-out: pKi (converted)) | Ki ([3]; read-out: pKi (converted)) | IC50 ([6]; read-out: pIC50 (converted)) | EC50 [11] |
| --- | --- | --- | --- | --- | --- | --- | --- | --- | --- | --- | --- | --- | --- | --- | --- | --- | --- | --- | --- |
| COc1c(OCCOCCOCCOCCOCCOCCOCCOCCOCCOCCOc2ccc(C3CCN(c4ccn5c(CC6CC6)nnc5c4Cl)CC3)cc2)cccc1C(=O)C1CCN(CCc2ccc(F)cc2)CC1 | 0.07 µM | 0.0724 µM | 0.079 µM | 0.12 µM | 0.14 µM | 1.2 µM | 0.3 µM | 1.2 µM | 0.3 µM | 0.309 µM | 10 to 50 µM | 0.32 µM |  |  |  |  |  |  |  |
| COc1c(O)cccc1C(=O)C1CCN(CCc2ccc(F)cc2)CC1 |  |  |  |  | 0.022 µM | > 50 µM | 0.011 µM | 0.023 µM | 0.0092 µM |  | > 50 µM | > 50 µM | > 50.1 µM | > 50.1 µM | > 50.1 µM |  |  |  |  |
| COc1c(OCCOCCOCCOCCOCCOCCOCCOCCOc2ccc(C3CCN(c4ccn5c(CC6CC6)nnc5c4Cl)CC3)cc2)cccc1C(=O)C1CCN(CCc2ccc(F)cc2)CC1 | 0.12 µM |  | 0.11 µM | 0.16 µM | 0.47 µM | 1.6 µM | 0.41 µM | 0.66 µM | 0.27 µM |  | 10 to 50 µM | 0.51 µM |  |  |  | 0.12 µM | 0.132 µM |  |  |
| COc1c(OCCOCCOCCOCCOCCOCCOc2ccc(C3CCN(c4ccn5c(CC6CC6)nnc5c4Cl)CC3)cc2)cccc1C(=O)C1CCN(CCc2ccc(F)cc2)CC1 | 0.12 µM |  | 0.1 µM | 0.19 µM | 0.42 µM | 1.2 µM | 0.27 µM | 0.89 µM | 0.51 µM |  | 10 to 50 µM | 0.53 µM |  |  |  |  |  |  |  |
| COc1c(OCCOCCOCCOc2ccc(C3CCN(c4ccn5c(CC6CC6)nnc5c4Cl)CC3)cc2)cccc1C(=O)C1CCN(CCc2ccc(F)cc2)CC1 | 0.84 µM |  | 0.36 µM | 1.04 µM | 9.9 µM | 0.9 µM | 1.2 µM | 5.3 µM | 7.9 µM |  | 10 to 50 µM | 0.32 µM |  |  |  |  |  |  |  |
| COc1c(OCCOCCOCCOCCOc2ccc(C3CCN(c4ccn5c(CC6CC6)nnc5c4Cl)CC3)cc2)cccc1C(=O)C1CCN(CCc2ccc(F)cc2)CC1 | 0.1 µM |  | 0.033 µM | 0.11 µM | 0.8 µM | 0.55 µM | 0.28 µM | 0.99 µM | 1.7 µM | 1.55 µM | 10 to 50 µM | 0.33 µM |  |  |  |  |  | 0.288 µM |  |
| COc1cccc(C(=O)C2CCN(CCc3ccc(F)cc3)CC2)c1OC | 0.003 µM |  | 0.00052 µM | 0.0087 µM | 0.0054 µM | > 50 µM | 0.00081 µM | 0.024 µM | 0.0062 µM |  | > 50 µM | > 50 µM | > 50.1 µM | > 50.1 µM | > 50.1 µM |  |  |  |  |
| COc1ccccc1C1CCN(c2ccn3c(CC4CC4)nnc3c2Cl)CC1 |  |  |  |  |  | 0.037 µM | 1.3 µM |  | 10 µM |  | 0.21 µM | 0.0052 µM | 0.0355 µM |  |  |  |  |  | 0.019 µM |
| COc1c(OCCOCCOCCOCCOCCOc2ccc(C3CCN(c4ccn5c(CC6CC6)nnc5c4Cl)CC3)cc2)cccc1C(=O)C1CCN(CCc2ccc(F)cc2)CC1 | 0.18 µM |  | 0.13 µM | 0.32 µM | 2.4 µM | 1.6 µM | 0.45 µM | 1.9 µM | 1 µM |  | 10 to 50 µM | 0.51 µM |  |  |  |  |  |  |  |
| COCCOc1cccc(C(=O)C2CCN(CCc3ccc(F)cc3)CC2)c1OC | 0.0065 µM |  | 0.003 µM | 0.013 µM | 0.023 µM | > 50 µM | 0.0093 µM | 0.029 µM | 0.016 µM |  | > 50 µM | > 50 µM | > 50.1 µM | > 50.1 µM | > 50.1 µM |  |  |  |  |
| COc1c(OCCOCCOCCOCCOCCOCCOCCOCCOCCOCCOCCOCCOc2ccc(C3CCN(c4ccn5c(CC6CC6)nnc5c4Cl)CC3)cc2)cccc1C(=O)C1CCN(CCc2ccc(F)cc2)CC1 | 0.17 µM |  | 0.2 µM | 0.17 µM | 0.38 µM | 2.5 µM | 0.52 µM | 0.7 µM | 1.6 µM |  | 10 to 50 µM | 0.48 µM |  |  |  |  |  |  |  |
